ChEMBL document CHEMBL5149991 (J Med Chem, 2021)

Key:
Histamine H3 receptor [1] = molecular target: T1, Histamine H3 receptor (Homo sapiens, UniProt Q9Y5N1); assay: Displacement of [3H]UR-PI294 from human histamine H3 receptor stably expressed in baculovirus infected Sf9 cell membrane co-expressing G-alphai2 and G-beta1gamma2 incubated for 60 mins by scintillation counting analysis; assay type: cell membranes
Procedure, shortened: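 hH3R + Gαi2 + Gβ1γ2 expressed in Sf9 membranes. […] Mean ± SEM from N independent experiments in triplicate.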

Histamine H1 receptor = Histamine H1 receptor (Homo sapiens, UniProt P35367)
Sequence of Histamine H1 receptor (P35367 whole entry): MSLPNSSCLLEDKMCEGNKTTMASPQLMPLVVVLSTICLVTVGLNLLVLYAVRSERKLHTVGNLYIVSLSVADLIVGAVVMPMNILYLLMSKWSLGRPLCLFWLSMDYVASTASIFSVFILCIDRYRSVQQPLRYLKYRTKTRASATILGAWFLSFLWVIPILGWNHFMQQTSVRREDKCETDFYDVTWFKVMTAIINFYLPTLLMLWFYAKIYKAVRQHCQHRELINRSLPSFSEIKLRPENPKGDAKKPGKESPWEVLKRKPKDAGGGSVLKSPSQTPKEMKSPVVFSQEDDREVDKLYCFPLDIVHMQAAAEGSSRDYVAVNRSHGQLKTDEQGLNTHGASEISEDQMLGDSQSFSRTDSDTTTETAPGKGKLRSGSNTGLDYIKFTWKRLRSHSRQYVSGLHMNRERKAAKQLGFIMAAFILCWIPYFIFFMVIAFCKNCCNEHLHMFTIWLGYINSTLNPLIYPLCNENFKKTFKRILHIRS

Histamine H4 receptor = Histamine H4 receptor (Homo sapiens, UniProt Q9H3N8)
Sequence of Histamine H4 receptor (Q9H3N8 whole entry): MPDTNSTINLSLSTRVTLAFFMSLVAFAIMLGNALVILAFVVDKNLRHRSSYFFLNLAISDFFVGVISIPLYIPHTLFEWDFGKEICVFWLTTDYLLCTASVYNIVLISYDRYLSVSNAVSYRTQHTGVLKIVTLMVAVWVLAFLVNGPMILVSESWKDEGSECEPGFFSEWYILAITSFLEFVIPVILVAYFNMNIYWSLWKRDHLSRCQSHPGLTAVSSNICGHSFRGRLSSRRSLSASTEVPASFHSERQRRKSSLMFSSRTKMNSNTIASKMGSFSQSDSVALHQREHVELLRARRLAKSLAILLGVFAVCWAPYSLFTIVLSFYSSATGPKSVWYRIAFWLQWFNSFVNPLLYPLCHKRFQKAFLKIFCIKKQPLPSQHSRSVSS

Histamine H2 receptor [2] = molecular target: T2, Histamine H2 receptor (Homo sapiens, UniProt P25021); assay: Displacement of [3H]UR-DE257 from human histamine H2 receptor stably expressed in baculovirus infected Sf9 cell membrane co-expressing RG-Salpha S incubated for 60 mins by scintillation counting analysis; assay type: cell membranes
T2 sequence (P25021 whole entry): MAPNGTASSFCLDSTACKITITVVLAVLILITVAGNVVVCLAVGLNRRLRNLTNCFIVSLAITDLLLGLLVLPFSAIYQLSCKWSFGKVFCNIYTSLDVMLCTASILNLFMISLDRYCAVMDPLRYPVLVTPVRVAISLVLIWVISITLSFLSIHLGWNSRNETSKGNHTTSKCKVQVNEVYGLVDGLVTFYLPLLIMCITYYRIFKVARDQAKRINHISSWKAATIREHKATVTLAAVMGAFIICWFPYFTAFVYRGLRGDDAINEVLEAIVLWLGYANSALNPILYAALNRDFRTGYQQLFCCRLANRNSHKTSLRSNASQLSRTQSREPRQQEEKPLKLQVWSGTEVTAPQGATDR

[3] = Chemical stability in pH 7.4 buffer measured at 0 to 2 weeks by HPLC analysis; assay type: physicochemical; settings: time 0-2 weeks
Histamine H3 receptor [4] = molecular target: T1, Histamine H3 receptor
Histamine H2 receptor [5] = molecular target: T2, Histamine H2 receptor; assay: Agonist activity at human histamine H2 receptor stably expressed in HEK293T cells co-expressing NlucN-mGs/hH2R-NlucC assessed as induction of mini-Gs protein recruitment using furimazine as substrate measured for 45 mins by luminescence assay
D(3) dopamine receptor [6] = molecular target: T3, D(3) dopamine receptor (Homo sapiens, UniProt P35462); assay: Agonist activity at human D3 receptor stably expressed in HEK293T cells co-expressing ElucN-betaarr2 hD3R-ElucC by beta-arrestin2 recruitment assay; assay type: functional, cell-based
T3 sequence (P35462 whole entry, canonical isoform): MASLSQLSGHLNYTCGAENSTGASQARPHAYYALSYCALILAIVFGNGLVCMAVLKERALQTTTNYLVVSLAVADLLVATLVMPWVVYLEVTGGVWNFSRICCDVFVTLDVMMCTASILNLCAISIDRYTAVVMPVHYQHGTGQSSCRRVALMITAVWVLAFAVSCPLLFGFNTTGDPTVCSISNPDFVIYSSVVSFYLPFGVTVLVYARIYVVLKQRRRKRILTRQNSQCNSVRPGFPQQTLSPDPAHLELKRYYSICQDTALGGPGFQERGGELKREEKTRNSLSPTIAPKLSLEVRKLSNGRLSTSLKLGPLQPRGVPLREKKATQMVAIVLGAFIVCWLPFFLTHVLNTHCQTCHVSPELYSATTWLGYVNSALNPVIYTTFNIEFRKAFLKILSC

D(2) dopamine receptor [7] = molecular target: T4, D(2) dopamine receptor (Homo sapiens, UniProt P14416); assay type: functional, cell-based, HEK293T;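 further: agonist mode, β-arrestin2 recruitment to the human D2 long isoform stably expressed in HEK293T cells, read by split luciferase complementation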
T4 sequence (P14416 whole entry, canonical isoform): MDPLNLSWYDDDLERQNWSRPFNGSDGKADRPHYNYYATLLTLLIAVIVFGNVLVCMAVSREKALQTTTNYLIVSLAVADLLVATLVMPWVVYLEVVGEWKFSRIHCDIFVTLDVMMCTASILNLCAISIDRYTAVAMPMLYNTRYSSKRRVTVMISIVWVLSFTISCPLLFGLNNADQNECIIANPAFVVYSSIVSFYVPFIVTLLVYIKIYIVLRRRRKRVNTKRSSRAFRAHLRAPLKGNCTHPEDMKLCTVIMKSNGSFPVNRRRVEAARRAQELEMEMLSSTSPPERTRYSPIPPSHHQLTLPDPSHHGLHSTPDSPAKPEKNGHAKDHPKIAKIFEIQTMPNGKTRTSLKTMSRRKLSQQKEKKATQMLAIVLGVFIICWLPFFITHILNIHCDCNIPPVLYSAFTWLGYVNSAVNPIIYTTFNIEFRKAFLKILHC

D(2) dopamine receptor [8] = molecular target: T4, D(2) dopamine receptor; assay: Displacement of [3H]N-methylspiperone from human D2 long receptor stably expressed in HEK293T cells co-expressing luciferase and CEK incubated for 140 mins by radioligand competition binding based assay; assay type: cell-based
D(3) dopamine receptor [9] = molecular target: T3, D(3) dopamine receptor; assay: Displacement of [3H]N-methylspiperone from human D3 receptor stably expressed in HEK293T cells co-expressing luciferase and CEK incubated for 140 mins by radioligand competition binding based assay; assay type: cell-based
Histamine H2 receptor [10] = molecular target: T2, Histamine H2 receptor; assay: Agonist activity at human histamine H2 receptor stably expressed in HEK293T cells co-expressing ARRB2 incubated for 60 mins by beta-arrestin2 recruitment assay; assay type: functional, cell-based

T1 sequence (Q9Y5N1 whole entry): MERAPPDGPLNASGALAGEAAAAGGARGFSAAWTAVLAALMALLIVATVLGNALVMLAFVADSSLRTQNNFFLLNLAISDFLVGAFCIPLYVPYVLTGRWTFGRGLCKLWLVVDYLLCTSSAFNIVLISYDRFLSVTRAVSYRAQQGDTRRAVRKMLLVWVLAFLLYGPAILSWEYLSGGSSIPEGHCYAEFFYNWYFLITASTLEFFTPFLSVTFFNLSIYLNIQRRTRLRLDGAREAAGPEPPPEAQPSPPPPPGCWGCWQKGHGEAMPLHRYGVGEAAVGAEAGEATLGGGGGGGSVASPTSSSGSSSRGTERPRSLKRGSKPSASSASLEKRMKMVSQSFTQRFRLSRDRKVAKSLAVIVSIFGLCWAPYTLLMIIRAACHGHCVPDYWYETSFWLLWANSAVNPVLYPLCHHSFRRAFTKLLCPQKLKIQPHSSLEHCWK

Compound	Ki (Histamine H3 receptor [1])	Kd (Histamine H1 receptor)	Ki (Histamine H1 receptor)	Kd (Histamine H4 receptor)	Ki (Histamine H4 receptor)	Ki (Histamine H2 receptor [2])	Stability [3]	Kd (Histamine H3 receptor [4])	Ki (Histamine H3 receptor [4])	EC50 (Histamine H2 receptor [5])	EC50 (D(3) dopamine receptor [6])	EC50 (D(2) dopamine receptor [7])	Ki (D(2) dopamine receptor [8])	Ki (D(3) dopamine receptor [9])	EC50 (Histamine H2 receptor [10])
Cc1nc(N)oc1CCCN/C(N)=N/C(=O)NCc1ccccc1	> 10000 nM	4.5 nM	8910 nM	16 nM	> 10000 nM	389 nM									
Cc1nc(N)sc1-c1cccc(N/C(N)=N/C(=O)NCc2ccccc2)c1	> 10000 nM	4.5 nM	7240 nM	16 nM	> 10000 nM	302 nM									
CCCCCCNC(=O)/N=C(\N)NCCCc1nnc(N)o1.O=C(O)C(F)(F)F.O=C(O)C(F)(F)F	> 10000 nM	4.5 nM	8910 nM	16 nM	> 10000 nM	389 nM	Stable								
Cc1ccc(CC(C)CNC(=O)/N=C(\N)Nc2cccc(-c3sc(N)nc3C)c2)cc1 (stereo unspecified)	12900 nM	4.5 nM	5250 nM	16 nM	7410 nM	234 nM									
C[C@@H](NC(=O)/N=C(\N)NCCCc1c[nH]cn1)c1ccccc1	1.7 nM	4.5 nM	3980 nM	16 nM	8.51 nM	6.17 nM									
CCCCCNC(=O)/N=C(\N)Nc1ccc(-c2sc(N)nc2C)cc1.O=C(O)C(F)(F)F.O=C(O)C(F)(F)F	11500 nM	4.5 nM	3720 nM	16 nM	7760 nM	457 nM	Stable	3 nM	11500 nM						
Cc1nc(N)sc1-c1ccc(N/C(N)=N/C(=O)NCc2ccccc2)cc1	8510 nM	4.5 nM	1290 nM	16 nM	12000 nM	214 nM		3 nM	8510 nM						
Cc1nc(N)sc1-c1ccc(N/C(N)=N/C(=O)NC2CCCCC2)cc1	12300 nM	4.5 nM	5500 nM	16 nM	6920 nM	550 nM		3 nM	12300 nM						
CCCCCNC(=O)/N=C(\N)Nc1cccc(-c2sc(N)nc2C)c1.O=C(O)C(F)(F)F.O=C(O)C(F)(F)F	9550 nM	4.5 nM	6610 nM	16 nM	7410 nM	191 nM	Stable								
Cc1ccc(CC(C)CNC(=O)/N=C(\N)NCCCc2cnc(N)s2)cc1 (stereo unspecified)	4790 nM	4.5 nM	2510 nM	16 nM	4470 nM	64.6 nM				77.6 nM	1050 nM	4470 nM	490 nM	229 nM	234 nM
NCCCCCCCCNC(=O)/N=C(\N)NCCCc1nnc(N)s1	> 10000 nM	4.5 nM	525 nM	16 nM	> 10000 nM	33.1 nM									
Cc1nnc(CCCN/C(N)=N/C(=O)NCCCCCCCCN)s1	11700 nM	4.5 nM	309 nM	16 nM	> 10000 nM	1820 nM									
Cc1nc(N)sc1-c1cccc(N/C(N)=N/C(=O)NCC(C)CCCc2ccccc2)c1 (stereo unspecified)	10700 nM	4.5 nM	13200 nM	16 nM	7080 nM	234 nM									
Cc1ccc(CC(C)CNC(=O)/N=C(\N)NCCCc2nnc(N)o2)cc1 (stereo unspecified)	9120 nM	4.5 nM	2690 nM	16 nM	> 10000 nM	676 nM									
CC(CCCc1ccccc1)CNC(=O)/N=C(\N)NCC1CCc2nc(N)sc2C1 (stereo unspecified)	1740 nM	4.5 nM	3890 nM	16 nM	4070 nM	110 nM		3 nM	1740 nM						
N/C(=N\C(=O)NCc1ccccc1)NCC1CCc2nc(N)sc2C1 (stereo unspecified)		4.5 nM	3890 nM	16 nM	5890 nM	302 nM		3 nM	11200 nM						
Cc1nc(N)oc1CCCN/C(N)=N/C(=O)NCC(C)C1CCCCC1.O=C(O)C(F)(F)F.O=C(O)C(F)(F)F (stereo unspecified)	8320 nM	4.5 nM	6030 nM	16 nM	7590 nM	245 nM	Stable								

Compound	Ki (Histamine H3 receptor [1])	Kd (Histamine H1 receptor)	Ki (Histamine H1 receptor)	Kd (Histamine H4 receptor)	Ki (Histamine H4 receptor)	Ki (Histamine H2 receptor [2])	Stability [3]	Kd (Histamine H3 receptor [4])	Ki (Histamine H3 receptor [4])	EC50 (Histamine H2 receptor [5])	EC50 (D(3) dopamine receptor [6])	EC50 (D(2) dopamine receptor [7])	Ki (D(2) dopamine receptor [8])	Ki (D(3) dopamine receptor [9])	EC50 (Histamine H2 receptor [10])
CC(CCCc1ccccc1)CNC(=O)/N=C(\N)NCCCc1nnc(N)s1 (stereo unspecified)	3980 nM	4.5 nM	5130 nM	16 nM	4900 nM						468 nM		447 nM	324 nM	
Cc1nc(N)sc1-c1ccc(N/C(N)=N/C(=O)NCCCCCCNC(=O)/N=C(\N)Nc2ccc(-c3sc(N)nc3C)cc2)cc1	1950 nM	4.5 nM	2140 nM	16 nM	2140 nM	347 nM									
CCCCCNC(=O)/N=C(/N)NCCCc1nnc(C)s1.O=C(O)C(F)(F)F	> 10000 nM	4.5 nM	> 10000 nM	16 nM	> 10000 nM	2190 nM	Stable								
CCCCCNC(=O)/N=C(\N)NCC1CCc2nc(N)sc2C1.O=C(O)C(F)(F)F.O=C(O)C(F)(F)F (stereo unspecified)	6610 nM	4.5 nM	5250 nM	16 nM	5890 nM	155 nM	Stable	3 nM	6610 nM						
Cc1ccc(CC(C)CNC(=O)/N=C(\N)Nc2ccc(-c3sc(N)nc3C)cc2)cc1 (stereo unspecified)	8320 nM	4.5 nM	1820 nM	16 nM	6310 nM	331 nM		3 nM	8320 nM						
N/C(=N\C(=O)NCCCCCCCCNC(=O)/N=C(\N)NCCCc1nnc(N)s1)NCCCc1nnc(N)s1	6920 nM	4.5 nM	1820 nM	16 nM	8910 nM	4.79 nM									
Cc1ccc(CC(C)CNC(=O)/N=C(\N)NCC2CCc3nc(N)sc3C2)cc1 (stereo unspecified)		4.5 nM	182 nM	16 nM	3390 nM	107 nM		3 nM	1950 nM						
Cc1nc(N)sc1-c1ccc(N/C(N)=N/C(=O)NCC(C)CCCc2ccccc2)cc1 (stereo unspecified)	7940 nM	4.5 nM	7590 nM	16 nM	6030 nM	316 nM		3 nM	7940 nM						
C[C@@H](NC(=O)/N=C(\N)NCCCn1cc(CN(C)C)nn1)c1ccccc1	10200 nM	4.5 nM	> 10000 nM	16 nM	> 10000 nM	4470 nM									
Cc1nnc(CCCN/C(N)=N/C(=O)NCc2ccccc2)s1	> 10000 nM	4.5 nM	10700 nM	16 nM	> 10000 nM	5620 nM									
CCCN[C@H]1CCc2nc(N)sc2C1 [PRAMIPEXOLE]		4.5 nM		16 nM		13800 nM				166 nM					
CCCCCNC(=O)/N=C(\N)NCCCc1cnc(N)s1.O=C(O)C(F)(F)F.O=C(O)C(F)(F)F	> 10000 nM	4.5 nM	9550 nM	16 nM	> 10000 nM	22.9 nM	Stable			6.03 nM					56.2 nM
N/C(=N\C(=O)NCc1ccccc1)NCCCc1cnc(N)s1	> 10000 nM	4.5 nM	5620 nM	16 nM	> 10000 nM	26.9 nM				4.9 nM	67.6 nM	3390 nM	4570 nM	74.1 nM	49 nM
Cc1nc(N)sc1-c1ccc(N/C(N)=N/C(=O)NCC(C)C2CCCCC2)cc1 (stereo unspecified)	5620 nM	4.5 nM	2880 nM	16 nM	7760 nM	309 nM									
Cc1nc(N)sc1-c1cccc(N/C(N)=N/C(=O)NCCCCCCNC(=O)/N=C(\N)Nc2cccc(-c3sc(N)nc3C)c2)c1	708 nM	4.5 nM	1450 nM	16 nM	2340 nM	380 nM									
Cc1nnc(CCCN/C(N)=N/C(=O)NCC(C)C2CCCCC2)s1 (stereo unspecified)		4.5 nM	7080 nM	16 nM	> 10000 nM	1050 nM		3 nM	11500 nM						
